Experimental data from the RNAGym collection of RNA variant scans (doi:10.1038/s41586-018-0170-7).

B1: tRNA (parent)
chain: GUUCCGUUGGCGUAAUGGUAACGCGUCUCCCUCCUAAGGAGAAGACUGCGGGUUCGAGUCCCGUACGGAACG

Variants of: B1
Assay: yeast fitness, log relative to wild type (ln ratio); higher = fitter; tRNA-Arg(CCU), competitive growth, 37 C, 1 M NaCl
Method in brief: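 BY4742 cells without the chromosomal tRNA-Arg(CCU) gene carried a combinatorial variant library on a HIS3 centromeric plasmid, from two independent transformations. After 4 generations in SC-HIS at 30 °C, pools spent ~6.5 generations (~26.5 h) in SC-HIS 1M NaCl at 37 °C, giving three outputs per input, and 125 bp paired-end Illumina reads counted the variants. Fitness is the natural log of each genotype's generations over the wild type's, with generations taken as OD-scaled log2 output/input frequency weighted by inverse variance across replicates.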

Variant	yeast fitness (ln)
G1A G6A C27U A43C A70U C71U	-0.314
U2C G6U C46U C66U A70U	-0.0353
G6A A43C C46U A69G A70G C71U	-0.241
A43C C46U A69G	0.00452
G1A G6A C27U	-0.134
U2C C46U C66U A69G A70U	-0.0518
G1A U2C G6U C27U C46U A70U	-0.157
U2C C27U A43C C66U A69G C71U	-0.388
G6A C27U C46U C66U A69G	-0.0373
G1A U2G G6U A43C C66U A69G A70U	-0.255
G1A U2C G6U C27U C46U A69G A70G	-0.176
G1A G6U A69G A70U C71U	-0.407
G1A U2G G6U C46U C66A A70G	-0.258
U2C C27U A43C C46U C66A A69G A70G C71U	-0.15
U2C A43C C46U C66A A70U C71U	-0.169
G1A A43C C66A A70G	-0.19
G1A U2C G6U C27U C66A A70G	-0.141
U2C G6U C27U A43C C66A A70U C71U	-0.272
U2C G6A C27U A43C C46U A70G	-0.133
U2C G6U C66A A69G A70G	-0.0222
G6U C27U A43C C46U A69G A70U C71U	-0.45
G1A G6A A43C C66U A69G A70G C71U	-0.245
G1A U2G G6U C27U A43C C66U A69G A70G	-0.337
A43C C66A A69G A70U	-0.153

Variant	yeast fitness (ln)
U2G G6A A43C C46U A70G	-0.148
U2G G6U C27U A70G	-0.211
G1A U2G C27U C46U C66U C71U	-0.21
G6U C27U A43C C46U C66A A69G C71U	-0.439
G6A C27U A43C C46U C66A A70G C71U	-0.296
G6U C27U C46U	-0.174
G1A U2C G6U A69G A70G C71U	-0.367
U2G C46U	-0.0208
G1A U2C C27U C71U	-0.238
G6U C27U A69G C71U	-0.342
C46U A69G A70G C71U	-0.237
U2C G6U C27U A43C C66U A70U C71U	-0.363
G1A G6A C27U C66A A70U C71U	-0.292
G1A G6U A43C C66A A70U	-0.411
U2G A43C A69G A70G	-0.0982
G1A C27U C66A A70U C71U	-0.243
G1A U2G G6U C27U A43C C46U A69G A70G C71U	-0.446
U2G G6A C66U A69G A70U C71U	-0.641
C27U A69G C71U	-0.113
U2G A43C C46U C66U A70G	-0.0585
U2G A43C C46U C66U A70U	-0.101
G1A U2G G6A C27U C46U C66A A70U	-0.187
G1A C46U A70G	-0.226
U2G G6U C46U C66A	-0.0648

Variant	yeast fitness (ln)
U2G	-0.0125
U2C G6U C27U A43C C46U C71U	-0.17
G6A C27U A43C C66U	-0.0646
U2G C46U A70G C71U	-0.284
G1A G6A C27U A43C C71U	-0.213
G6A A43C C46U C66U A69G A70G	-0.233
G1A G6U C27U C66U A69G A70G C71U	-0.386
C27U A70U	-0.042
G1A G6A C27U A43C A69G A70G C71U	-0.33
G6U A43C C66U A69G A70G C71U	-0.442
U2G G6U A69G A70U C71U	-0.26
G1A U2C G6A A43C C46U C66U A70G	-0.0356
G1A G6U C27U C66A A69G C71U	-0.388
U2G C27U C46U A69G A70G	-0.355
G1A G6U C27U C46U	-0.207
G1A U2C C66U A69G A70G C71U	-0.055
G1A C27U A43C C66U	-0.242
U2G G6U C27U A43C	-0.107
G6U A43C C66U A70G C71U	-0.392
G6A C27U C46U A70U C71U	-0.218
U2G A43C C46U A69G	-0.0675
G1A C46U	-0.0224
C46U C66A A70G C71U	-0.0671
U2C G6U C27U C46U A69G A70U	-0.196

Variant	yeast fitness (ln)
U2C G6U A70U C71U	-0.102
G6U C27U A43C C46U C66A A70U	-0.382
G6A C27U A43C C66A A69G A70G C71U	-0.262
U2G G6A C27U A43C C46U C66A C71U	-0.283
U2G G6U C27U A43C C66U A69G A70G	-0.39
G6A C27U A43C C46U C66U A69G C71U	-0.307
G1A U2C A43C C46U C66A A69G A70G C71U	-0.0434
G1A U2G G6U C46U C66U	-0.14
U2C G6A C66U A70U C71U	-0.172
U2G G6A C27U C46U C66U	-0.206
U2C C27U A43C C66U A69G A70G	-0.332
U2G G6U C27U C46U A70U	-0.176
C27U C46U C66A A70U C71U	-0.13
G1A U2G G6A C27U C71U	-0.263
U2C G6U C46U C66U	-0.12
G6U C46U C66A A69G	-0.0364
G1A U2G G6A C27U C46U A70G C71U	-0.244
G6U C27U A43C C46U A69G C71U	-0.339
G1A U2C G6A C27U A43C C46U C66U A70G C71U	-0.0245
U2C A43C C46U	0.00393
U2G G6U A43C C66U A69G A70U C71U	-0.468
U2C C27U A43C C46U C66U A70G	-0.0949
G1A U2C C46U C66A A69G A70G C71U	-0.273
G1A U2C C27U A70G C71U	-0.0348

Variant	yeast fitness (ln)
G1A U2C A43C C66U A69G A70G C71U	-0.287
G1A U2G G6A C27U C66A A70G	-0.296
U2G G6A C27U C66A A70U	-0.126
G1A G6A C27U A43C C46U C66U C71U	-0.166
G6U C27U C71U	-0.222
U2G G6A A43C C46U C66A A70G C71U	-0.139
G1A U2G G6U	-0.102
C27U A43C C46U C66A A69G C71U	-0.317
U2G C27U C66U A70G C71U	-0.21
U2G G6U C27U C66A A69G A70G	-0.145
G6A A43C C66U	-0.0381
U2C G6U C66U A70U C71U	-0.233
U2G G6U C27U A43C C66A A70U	-0.0378
U2G G6U C27U C46U C66A C71U	-0.147
U2C G6A C27U A43C A69G A70G C71U	-0.256
U2C G6U A43C C71U	-0.117
U2G G6U C66A A69G C71U	-0.101
U2C C27U A43C C46U C66A A70G	-0.0421
G1A U2G G6U C27U A43C C46U C66A A69G A70G C71U	-0.337
G1A U2C C46U C66U A69G A70G C71U	-0.0168
G1A C27U C46U C66A A69G C71U	-0.168
G1A U2G G6A C46U A70U	-0.143
G1A U2G G6U C27U A43C C46U C66U A69G C71U	-0.4
U2C G6U C66U A69G A70G	-0.103

Variant	yeast fitness (ln)
U2G G6U C66A A69G A70G	-0.25
G6U A43C C46U C66U A69G	-0.261
G1A U2C G6A C27U A43C C46U A69G A70U C71U	-0.408
U2G G6A C27U C66U A70U C71U	-0.364
U2G G6A A43C C46U C66U A70G	-0.205
G1A U2C G6U C66U A70U	-0.153
C27U C46U C66U A69G A70U	-0.104
U2G G6A C27U A43C C46U C66U	-0.102
U2G G6U C66U A69G A70U C71U	-0.421
G1A U2C G6A A69G A70U C71U	-0.281
G6U C27U C46U C66U A70U	-0.19
G1A U2C G6U C46U A69G A70G	-0.0666
U2C G6A A43C C46U C66U A70U C71U	-0.199
U2C G6U C27U A43C C46U A69G A70U C71U	-0.309
G6U A43C C66U A70U	-0.301
U2C A43C C46U C66U A69G A70G	-0.0788
G6A A69G A70U C71U	-0.315
G6A C66U A69G	-0.0231
U2C C46U C66A A69G A70G	-0.0391
U2C G6A A43C C46U C66U A70U	-0.209
G6U A43C C46U C66U A70G	-0.205
U2G G6U C46U C66A A70G	-0.0357
G6A C27U A43C C46U A70G	-0.128
G1A U2G A43C C46U C66A A69G C71U	-0.335

Variant	yeast fitness (ln)
G1A U2G G6U C27U A70G C71U	-0.326
U2G C27U A43C C71U	-0.157
G1A C27U A43C C46U C66A A69G A70U C71U	-0.415
G1A C27U A43C A69G C71U	-0.318
G1A U2C C27U A43C C71U	-0.0487
G6U A70G	-0.221
U2C C27U A43C C66A A70U C71U	-0.319
U2G C27U A70U C71U	-0.0745
G1A U2G G6A C27U C66A A69G A70G C71U	-0.353
U2G G6U A43C A70U C71U	-0.215
G1A U2G G6U C46U A70G C71U	-0.257
G1A U2G A43C C46U A69G C71U	-0.18
G1A A43C C71U	-0.0202
G1A G6A A43C C66U A70U	-0.374
G1A U2C G6A C27U C46U C66U A69G A70G	-0.364
G1A G6U C46U A69G A70G	-0.203
G1A U2G G6A A43C A70U C71U	-0.309
G1A G6A C46U C66U A69G C71U	-0.0213
U2C G6A A43C C46U A70U	-0.0234
G1A A43C C46U C66A C71U	-0.139
C27U C46U C66A A69G A70U C71U	-0.396
U2C G6A C46U A70G	0.00625
U2G G6A C46U C66U A69G A70G	-0.442
